Measured values of several laboratories.
Each line is one published result; the experiments were not run side by side.
Target: Muscle, skeletal receptor tyrosine-protein kinase (MUSK, Homo sapiens, UniProt O15146)
One construct used (O15146 24-869): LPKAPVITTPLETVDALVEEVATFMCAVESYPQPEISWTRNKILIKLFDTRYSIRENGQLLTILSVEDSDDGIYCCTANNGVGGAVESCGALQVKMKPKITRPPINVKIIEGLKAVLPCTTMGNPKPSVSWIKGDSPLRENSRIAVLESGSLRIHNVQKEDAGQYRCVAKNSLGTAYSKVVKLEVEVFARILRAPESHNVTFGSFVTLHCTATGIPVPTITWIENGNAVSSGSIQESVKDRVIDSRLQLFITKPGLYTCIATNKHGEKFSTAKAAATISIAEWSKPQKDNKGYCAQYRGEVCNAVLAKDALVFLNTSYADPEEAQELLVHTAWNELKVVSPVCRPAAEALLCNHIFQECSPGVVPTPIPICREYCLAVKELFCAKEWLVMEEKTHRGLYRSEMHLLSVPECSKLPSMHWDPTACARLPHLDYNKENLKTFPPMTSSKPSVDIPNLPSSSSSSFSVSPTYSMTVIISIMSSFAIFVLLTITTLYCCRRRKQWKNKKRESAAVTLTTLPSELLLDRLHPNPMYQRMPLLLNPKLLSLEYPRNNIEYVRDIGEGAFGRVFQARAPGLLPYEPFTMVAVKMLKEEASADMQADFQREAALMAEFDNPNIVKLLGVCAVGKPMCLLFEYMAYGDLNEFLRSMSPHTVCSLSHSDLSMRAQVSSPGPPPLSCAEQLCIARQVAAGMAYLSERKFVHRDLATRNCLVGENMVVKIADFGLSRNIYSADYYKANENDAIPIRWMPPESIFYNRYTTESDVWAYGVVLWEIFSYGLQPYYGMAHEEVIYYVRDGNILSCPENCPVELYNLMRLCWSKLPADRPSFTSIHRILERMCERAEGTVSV

Structure (SMILES)	assay	conditions	endpoint	result
CCN(CC)c1ccc(C2=NNC(=O)CC2C)cc1[N+](=O)[O-] (stereo not drawn)	enzyme activity, inhibitor	10 µM	remaining activity	85%
CC(=O)C1=C(C)N(c2cccc(C(F)(F)F)c2)C(=O)N[C@@H]1c1ccc(C#N)nc1	cell-free assay, competition with immobilised ligand	1 µM	remaining binding	100%
Cc1ccc(NC(=O)c2ccc(C)c(C(F)(F)F)c2)cc1C#Cc1nn(C2CCC(O)CC2)c2ncnc(N)c12 (stereo not drawn)	cell-free assay	10 µM	remaining signal	70%
Cc1ccc(C(=O)NCc2ccsc2)cc1C#Cc1cn(C(C)C)c2ncnc(N)c12	enzyme activity, inhibitor	1 µM	activity vs control	73%
Oc1cccc(-c2nc(N3CCOCC3)c3oc4ncccc4c3n2)c1	cell-free assay	0.5 µM	remaining signal	87.8%
CNC(=O)c1cc(Oc2ccc(NC(=O)Nc3ccc(Cl)c(C(F)(F)F)c3)cc2)ccn1	enzyme activity, inhibitor	0.3 µM	inhibition	77%
CN1CC(Oc2cnc(C#N)cc2-c2ccn3nc(NC(=O)C4CC4)cc3c2)C1	enzyme activity, inhibitor	1 µM	inhibition	6%
COc1cc2ncnc(Nc3ccc(Oc4ccccc4)c(C)c3C)c2cc1OC	enzyme activity, inhibitor	1 µM	inhibition	-2%
N#CCCc1ccc2c(c1)-c1[nH]c3ccc([N+](=O)[O-])cc3c1CC(=O)N2	cell-free assay	0.5 µM	remaining signal	63%
C[C@H](NC(=O)c1cnc2n1[C@](C)(Cc1ccc(C#N)cc1)C(=O)N2c1cc(Cl)c(F)c(Cl)c1)C(=O)NC1(c2ccccn2)CC1	cell-free assay, competition with immobilised ligand	1 µM	remaining binding	100%
Cc1ccc(Nc2nccc(N(C)c3ccc4c(C)n(C)nc4c3)n2)cc1S(N)(=O)=O	enzyme activity, inhibitor	0.3 µM	inhibition	75%
Cc1sc(C(=O)NC2COC2)cc1-n1cc(NC(=O)Nc2c(F)cccc2Cl)cn1	enzyme activity, inhibitor	10 µM	remaining activity	103%
O=C(NC[C@@H]1[C@H]2CN(C(=O)OCc3cc(C(F)(F)F)cc(C(F)(F)F)c3)C[C@@H]12)c1ccc2[nH]nnc2c1	cell-free assay, competition with immobilised ligand	1 µM	remaining binding	77%
CCN(CC)CCNC(=O)c1c(C)[nH]c(/C=C2\C(=O)Nc3ccc(F)cc32)c1C	enzyme activity, inhibitor	10 µM	inhibition	90%
CS(=O)(=O)NCC[C@H](NC(=O)c1cncc2c1cnn2-c1ccc(F)cc1)c1ccnc(S(C)(=O)=O)c1	cell-free assay, competition with immobilised ligand	1 µM	remaining binding	100%
CC(C)(C)c1nc2c(s1)c1nc(N)ncc1c1ccc(NS(=O)(=O)c3c(F)cccc3F)c(F)c12	enzyme activity, inhibitor, radiometric	1 µM	remaining activity	80%
O=C(O)[C@@H]1[C@@H](Cn2nnc3ccccc3c2=O)CC[C@H]1C(=O)c1ccc(OCCC2CCOCC2)cc1	cell-free assay, competition with immobilised ligand	1 µM	remaining binding	100%
O=C(Nc1cnn(-c2csc(C(=O)NC3COC3)c2)c1)Nc1ccccc1Cl	enzyme activity, inhibitor	5 µM	remaining activity	94.5%
CN(C)C(=O)Cn1cc(-c2nc(C3(c4ccc(-c5cnc(N)nc5)cc4)CC3)no2)cn1	cell-free assay, competition with immobilised ligand	1 µM	remaining binding	100%
Nc1ncnc2occ(-c3ccc(NC(=O)Nc4cc(C(F)(F)F)ccc4F)cc3)c12	cell-free assay, inhibitor	20 µM	remaining signal	0%
CNCc1ccccc1-c1csc([C@H](C)Nc2nc(C)nc3cc(OC)c(OC)cc23)c1	cell-free assay, competition with immobilised ligand	1 µM	remaining binding	90%
CCCOc1ccc(OC)c(F)c1C(=O)c1ccc(C(=O)N[C@@H]2CNC[C@H]2NC(=O)c2ccc3[nH]ncc3c2)cc1	enzyme activity, inhibitor	0.75 µM	remaining activity	13%
c1ccc(N2CCN(Cc3nc4ccccc4[nH]3)CC2)nc1	binding, competition with immobilised ligand	1 µM	remaining binding	100%
COc1cc(Cl)c(C(=O)N[C@@H](CN[C@H]2CC[C@@H](N)CC2)Cc2ccc(C#N)cc2)cc1-c1ccc(CN[C@H](C)c2ccc(C)cc2)o1	enzyme activity, inhibitor	1 µM	remaining activity	84%
